Measured values as given in ChEMBL document CHEMBL1157054, “Design, synthesis and biological evaluation of indane-2-arylhydrazinylmethylene-1,3-diones and indol-2-aryldiazenylmethylene-3-ones as beta-amyloid aggregation inhibitors” (Eur J Med Chem, 2010).
The source made the active and inactive calls. The calls are words filed in the database; no cut-off is given here.

Experiment: Inhibition of amyloid beta (1 to 40) aggregation assessed as inhibition of fibril formation by thioflavin T fluorescent dye assay
Summary of the method: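 ThT fluorimetric assay on HFIP-pretreated Aβ1-40, 30 µM in PBS pH 7.4 containing 2% HFIP and 10% DMSO, incubated 2 h at 25 °C. Fluorescence read after mixing with 25 µM ThT (phosphate pH 6.0), ex 440/em 485 nm, blank-corrected vs inhibitor-free aggregation. IC50 from 5-7 concentrations tested in triplicate, three independent experiments.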
With COc1ccc2[nH]cc(/C=N\Nc3ccc(Cl)cc3)c2c1 the IC50 was 23 µM. Work on O=C1C(=C/N=N/c2cccc(Cl)c2)Nc2ccccc21 yielded an IC50 of 2.5 µM. For O=C1C(=CNNc2cccc(Cl)c2)C(=O)c2ccccc21, the IC50 was 18 µM. In the case of Cc1ccc(/N=N/C=C2Nc3ccc(Br)cc3C2=O)cc1, the IC50 is reported as 51 µM. In the case of O=C1C(=C/N=N/c2cccc(Cl)c2)Nc2ccc(Br)cc21, the IC50 is reported as 4.4 µM. In the case of CC(C)c1ccc(NNC=C2C(=O)c3ccccc3C2=O)cc1, the IC50 is reported as 18 µM. In the case of O=C1C(=CNNc2ccc(Cl)cc2)C(=O)c2ccccc21, the IC50 is reported as 23 µM. O=C1C(=C/N=N/c2ccccc2Cl)Nc2ccc(Br)cc21 gave an IC50 of 7.8 µM. O=C1C(=C/N=N/c2ccccc2)Nc2ccccc21 gave an IC50 of 8.8 µM. O=C1C(=CNNc2ccccc2Cl)C(=O)c2ccccc21 gave an IC50 of 32 µM. For CC(C)c1ccc(/N=N/C=C2Nc3ccc(Br)cc3C2=O)cc1, the IC50 was 23 µM. Compound O=c1c(O)c(-c2ccc(O)c(O)c2)oc2cc(O)cc(O)c12 [QUERCETIN] has an IC50 of 0.8 µM. For Cc1ccc(/N=N/C=C2Nc3ccccc3C2=O)cc1, the IC50 was 3.6 µM. With CC(C)c1ccc(/N=N/C=C2Nc3ccccc3C2=O)cc1 the IC50 was 1.4 µM. Work on O=C1C(=C/N=N/c2ccccc2Cl)Nc2ccccc21 yielded an IC50 of 13 µM. With O=C1C(=C/N=N/c2ccccc2)Nc2ccc(Br)cc21 the IC50 was 35 µM.

Experiment: Inhibition of amyloid beta (1 to 40) aggregation assessed as inhibition of protofibril formation after 3 days
Summary of the method: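 Aβ1-40 (30 µM) with compound at 50 µM in 0.217 M phosphate buffer pH 8.0, 10% ethanol, incubated at 37 °C up to 7 days; aliquots taken at time points, applied to carbon-coated grids, negatively stained with 2% uranyl acetate, imaged by TEM at 60 kV, 60,000-fold magnification; qualitative fibril/protofibril assessment.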
For CC(C)c1ccc(/N=N/C=C2Nc3ccccc3C2=O)cc1, the inhibition was “Active”.

Experiment: Inhibition of amyloid beta (1 to 40) aggregation assessed as inhibition of fibril formation at 100 uM by thioflavin T fluorescent dye assay
Summary of the method: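 Aβ1-40 (HFIP-treated, lyophilized) at 30 µM in PBS (0.01 M, NaCl 0.1 M, pH 7.4) with 2% HFIP and 10% DMSO, test compound 100 µM; triplicate incubations, 2 h at 25 °C. Sample mixed with 25 µM ThT in 0.025 M phosphate pH 6.0; fluorescence ex 440/em 485 nm. Percent inhibition = 100 − [(Fi − Fb)/F0]×100, blank-corrected against free Aβ aggregation.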
Work on O=C1C(=CNNc2ccccc2)C(=O)c2ccccc21 yielded an inhibition of 49%. With O=C1C(=C/N=N/c2ccc(Cl)cc2)Nc2ccccc21 the inhibition was 33%. In the case of O=C1C(=C/N=N/c2ccc(Cl)c(Cl)c2)Nc2ccc(Br)cc21, the inhibition is reported as 23%. O=C1CCC(=O)C1=CNNc1ccc(Cl)cc1 gave an inhibition of 44%. O=c1c(=NNc2ccc(Cl)cc2)c(=O)c2ccccc12 showed an inhibition of 38%. Cc1ccc(NNC=C2C(=O)c3ccccc3C2=O)cc1 showed an inhibition of 44%. Compound O=C1C(=C/N=N/c2ccc(Cl)cc2)Nc2ccc(Br)cc21 has an inhibition of 20%.
